Assay results of several laboratories.
Each line is one published result; the experiments were not run side by side.
DYRK1A: Dual specificity tyrosine-phosphorylation-regulated kinase 1A (DYRK1A, Homo sapiens, UniProt Q13627)
PDGFRB: Platelet-derived growth factor receptor beta (PDGFRB, Homo sapiens, UniProt P09619)

The remaining binding of `C1=C/COCc2cc(ccc2OCCN2CCCC2)Nc2nccc(n2)-c2cccc(c2)COC/1` is reported as 76% (Myosin light chain kinase 2, skeletal/cardiac muscle (MYLK2, Homo sapiens, UniProt Q9H1R3); binding; 0.1 µM).
`C#Cc1cc(-c2cc(Nc3nc(N[C@@H](C)c4ccc(F)cn4)ncc3Cl)n[nH]2)ccc1C=O` gave an inhibition of 4.84% (Dual specificity tyrosine-phosphorylation-regulated kinase 3 (DYRK3, Homo sapiens, UniProt O43781); enzyme activity; inhibitor; 0.2 µM).
`CCN1/C(=C/C(C)=O)Sc2ccc(F)cc21` has an inhibition of 0% (Neuropeptide Y receptor type 2 (NPY2R, Homo sapiens, UniProt P49146); ligand displacement; radioligand; 10 µM).
With `CC(=O)ON=C1C=CC(=C(C#N)c2ccccc2)C=C1` the activity vs control was 82% (DYRK1A; enzyme activity; inhibitor; ADP detection; 20 µM).
For `Nc1cc(-c2ccncc2)cs1`, the inhibition was 25.6% (DYRK1A; enzyme activity; inhibitor; ADP detection; 10 µM).
`COc1ccc2oc(-c3ccc4nc(N)oc4c3)c/c(=N\c3ccccc3NC(=O)CCN)c2c1` has a remaining binding of 107% (PDGFRB; binding; 1 µM).
With `CCCCC(=O)Nc1ccc(-c2ccc3ncn(CCC)c(=O)c3c2)cn1` the remaining binding was 85% (Serine/threonine-protein kinase 25 (STK25, Homo sapiens, UniProt O00506); binding; competition with immobilised ligand; 0.5 µM).
The inhibition of `Clc1ccc(-c2cn[nH]c2)s1` is reported as 52.5% (DYRK1A; enzyme activity; inhibitor; ADP detection; 10 µM).
With `Cc1cc(O)c(-c2ccc([C@@H](C)CN(C)C)cc2)c2c1[nH]c(=O)c1sccc12` the inhibition was -4.48% (Ephrin type-B receptor 3 (EPHB3, Homo sapiens, UniProt P54753); cell-free assay; inhibitor; 0.1 µM).
The inhibition of `O=C1C2C3CC(C(Br)C3Br)C2C(=O)N1CC1CCCO1` (stereo not shown) is reported as 41.5% (DYRK1A; enzyme activity; inhibitor; ADP detection; 10 µM).
For `NC/C(=C\F)COc1cccc(Cn2c(=S)[nH]c(=O)c3[nH]cnc32)c1`, the inhibition was under 50% (Alpha-1D adrenergic receptor (ADRA1D, Homo sapiens, UniProt P25100); ligand displacement; radioligand; 10 µM).
`N#Cc1ccc(NC(=O)Nc2ccccc2)cc1` gave an inhibition of 67% (PDGFRB; cell-free assay; competition with immobilised ligand; 25 µM).
`Nc1ncnc2c1ncn2[C@@H]1O[C@H](COP(=O)(O)OP(=O)(O)OP(=O)(O)O)[C@@H](O)[C@H]1O` has a Km of 2.7 µM (Inositol-tetrakisphosphate 1-kinase (Homo sapiens, UniProt Q13572); enzyme activity; substrate; ADP detection).
